Assay results taken from ChEMBL document CHEMBL5390224, “Design, synthesis, and biological evaluation of a novel series of 1,2,4-oxadiazole inhibitors of SLACK potassium channels: Identification of in vitro tool VU0935685” (Bioorg Med Chem, 2023).
Calls of active or inactive are those of the source. The rule behind the calls is not given here.

Experiments:
[1] = test system: HEK293; assay: Inhibition of wild-type human SLACK expressed in HEK293 cells assessed as efficacy at 30 uM by thallium flux assay relative to control; type: cell-based
How it was run: (§1)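 Stable monoclonal HEK293 lines (WT or A934T SLACK) plated 20,000 cells/well; loaded 1 h at room temperature with Thallo-AM dye, 1.25 mM probenecid, masking dye, 0.3% Pluronic F-127 in buffer with 2.7 mM RbCl, pH 7.3. Compound preincubated 120 s, then Tl2SO4 stimulus (2.5 mM); fluorescence read 120 s. Concentration–response 1.5 nM–30 μM in half-log steps, ≥3 replicate wells.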

[2] = Inhibition of wild-type human SLACK expressed in HEK293 cells by thallium flux assay; type: cell-based; how it was run: as §1
[3] = molecular target: Calcium-activated potassium channel subunit alpha-1 (Homo sapiens) (UniProt Q12791); assay: Inhibition of Maxi-K (unknown origin) expressed in HEK293 cells by thallium flux assay; type: cell-based
[4] = molecular target: T1, Potassium channel subfamily T member 2 (Homo sapiens) (UniProt Q6UVM3); assay: Inhibition of SLICK (unknown origin) expressed in HEK293 cells assessed as efficacy at 30 uM by thallium flux assay relative to control; type: cell-based
T1 sequence (whole entry): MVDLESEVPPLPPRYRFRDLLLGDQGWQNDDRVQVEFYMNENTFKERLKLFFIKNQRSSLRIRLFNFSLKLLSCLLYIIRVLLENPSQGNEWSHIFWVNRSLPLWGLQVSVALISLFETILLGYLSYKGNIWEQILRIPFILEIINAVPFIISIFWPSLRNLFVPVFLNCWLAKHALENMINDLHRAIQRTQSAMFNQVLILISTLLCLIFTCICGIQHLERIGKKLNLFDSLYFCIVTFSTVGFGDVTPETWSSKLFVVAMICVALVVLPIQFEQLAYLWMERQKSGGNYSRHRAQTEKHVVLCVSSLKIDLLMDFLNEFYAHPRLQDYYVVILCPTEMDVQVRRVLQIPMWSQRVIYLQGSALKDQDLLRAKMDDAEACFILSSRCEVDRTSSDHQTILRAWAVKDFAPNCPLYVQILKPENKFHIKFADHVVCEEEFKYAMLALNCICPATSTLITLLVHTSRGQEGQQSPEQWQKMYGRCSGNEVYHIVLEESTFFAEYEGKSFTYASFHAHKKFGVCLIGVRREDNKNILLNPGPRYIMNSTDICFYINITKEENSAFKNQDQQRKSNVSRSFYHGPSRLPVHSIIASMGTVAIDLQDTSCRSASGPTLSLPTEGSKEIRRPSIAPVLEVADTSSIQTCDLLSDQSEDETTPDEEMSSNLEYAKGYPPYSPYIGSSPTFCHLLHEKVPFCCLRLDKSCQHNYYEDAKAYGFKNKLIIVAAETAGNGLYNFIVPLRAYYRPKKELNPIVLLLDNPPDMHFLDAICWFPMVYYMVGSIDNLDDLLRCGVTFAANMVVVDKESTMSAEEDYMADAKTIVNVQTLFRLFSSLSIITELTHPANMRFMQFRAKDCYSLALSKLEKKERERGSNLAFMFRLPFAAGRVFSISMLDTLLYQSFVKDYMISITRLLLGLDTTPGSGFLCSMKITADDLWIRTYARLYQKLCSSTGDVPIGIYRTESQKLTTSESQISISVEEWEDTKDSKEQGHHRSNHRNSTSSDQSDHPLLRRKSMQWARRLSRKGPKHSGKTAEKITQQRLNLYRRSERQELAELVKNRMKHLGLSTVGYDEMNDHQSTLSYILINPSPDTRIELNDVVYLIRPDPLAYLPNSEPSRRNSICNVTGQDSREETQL

[5] = Inhibition of human SLACK A934T mutant expressed in HEK293 cells by thallium flux assay; type: cell-based; how it was run: as §1
[6] = molecular target: Calcium-activated potassium channel subunit alpha-1 (Homo sapiens) (UniProt Q12791); assay: Inhibition of Maxi-K (unknown origin) expressed in HEK293 cells assessed as efficacy at 30 uM by thallium flux assay relative to control; type: cell-based
[7] = molecular target: T2, Potassium channel subfamily T member 2 (Homo sapiens, UniProt Q6UVM3); assay: Inhibition of SLICK (unknown origin) expressed in HEK293 cells by thallium flux assay; type: cell-based
T2 sequence (Q6UVM3 whole entry): T1 sequence (whole entry)

[8] = Metabolic stability in mouse liver microsomes assessed as compound remaining measured after 10 min in presence of NADPH; type: ADME, Microsome
How it was run: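 Mouse liver microsomes (0.5 mg/mL) with compound (5 μM) preincubated 5 min at 37 °C in 100 mM potassium phosphate, pH 7.4. Reaction started with NADPH (1 mM) plus MgCl2 (3 mM). Samples at 0 and 10 min quenched in cold acetonitrile with internal standard; percent remaining by LC/MS/MS.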

[9] = test system: CHO; assay: Inhibition of wild-type human SLACK expressed in CHO cells assessed as efficacy at 30 uM by whole cell voltage clamp electrophysiology assay; type: cell-based; details: Cricetulus griseus
[10] = Plasma protein binding in mouse assessed as unbound fraction by equilibrium dialysis method; type: ADME, cell-free
How it was run: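 Equilibrium dialysis, 12–14 K MWCO cellulose membrane: plasma spiked to 5 μM final versus 25 mM phosphate buffer pH 7.4, 6 h at 37 °C, shaking 200 rpm. Both sides matrix-matched, acetonitrile extraction with internal standard, LC/MS/MS quantitation. Triplicate.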

[11] = test system: HEK293; assay: Inhibition of human SLACK A934T mutant expressed in HEK293 cells assessed as efficacy at 30 uM by thallium flux assay relative to control; type: cell-based; how it was run: as §1
[12] = Inhibition of wild-type human SLACK expressed in CHO cells by whole cell voltage clamp electrophysiology assay; type: cell-based; details: Cricetulus griseus
How it was run: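 Automated whole-cell patch clamp at room temperature. External (mM): NaCl 105, KCl 4, MgCl2 1, CaCl2 5, HEPES 10, NMDG-Cl 40, pH 7.4. Internal: NaCl 70, KF 70, KCl 10, EGTA 5, HEPES 5, pH 7.2. Concentrations 0.125–30 μM in half-log steps, ≥3 cells per series.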

Calcium-activated potassium channel subunit alpha-1 (Homo sapiens), sequence (Q12791 whole entry): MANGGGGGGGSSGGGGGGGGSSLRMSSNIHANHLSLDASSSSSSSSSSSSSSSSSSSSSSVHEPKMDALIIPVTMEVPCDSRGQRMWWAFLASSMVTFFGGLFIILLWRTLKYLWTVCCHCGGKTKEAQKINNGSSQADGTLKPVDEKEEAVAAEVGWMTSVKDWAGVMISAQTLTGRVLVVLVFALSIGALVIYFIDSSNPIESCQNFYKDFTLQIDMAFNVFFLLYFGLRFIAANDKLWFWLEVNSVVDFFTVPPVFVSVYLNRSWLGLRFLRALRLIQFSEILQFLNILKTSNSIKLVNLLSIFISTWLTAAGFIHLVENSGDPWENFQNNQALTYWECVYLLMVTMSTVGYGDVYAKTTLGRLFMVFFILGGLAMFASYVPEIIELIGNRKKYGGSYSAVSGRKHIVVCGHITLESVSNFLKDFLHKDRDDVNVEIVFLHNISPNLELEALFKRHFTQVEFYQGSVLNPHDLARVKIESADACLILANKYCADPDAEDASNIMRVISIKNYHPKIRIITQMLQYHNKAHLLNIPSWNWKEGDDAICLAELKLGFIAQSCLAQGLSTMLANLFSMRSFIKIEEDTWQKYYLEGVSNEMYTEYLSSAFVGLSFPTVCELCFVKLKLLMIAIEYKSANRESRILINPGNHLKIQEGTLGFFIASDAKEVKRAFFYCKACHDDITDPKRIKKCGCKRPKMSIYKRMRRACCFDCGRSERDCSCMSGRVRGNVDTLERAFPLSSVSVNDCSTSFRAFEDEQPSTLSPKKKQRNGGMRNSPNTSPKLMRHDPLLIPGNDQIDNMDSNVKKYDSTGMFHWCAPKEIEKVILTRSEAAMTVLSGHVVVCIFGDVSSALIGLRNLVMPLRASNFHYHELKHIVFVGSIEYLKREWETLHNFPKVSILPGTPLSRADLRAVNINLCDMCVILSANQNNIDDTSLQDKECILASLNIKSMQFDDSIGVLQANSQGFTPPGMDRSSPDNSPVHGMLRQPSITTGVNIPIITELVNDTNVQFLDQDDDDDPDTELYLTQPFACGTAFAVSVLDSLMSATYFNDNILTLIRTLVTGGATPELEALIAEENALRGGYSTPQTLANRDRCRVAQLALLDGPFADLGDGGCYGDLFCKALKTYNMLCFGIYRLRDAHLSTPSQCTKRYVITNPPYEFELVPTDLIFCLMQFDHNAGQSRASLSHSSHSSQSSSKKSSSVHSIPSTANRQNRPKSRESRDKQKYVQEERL

SMILES | IC50 [2] | inhibition [3] | Efficacy [4] | IC50 [5] | Efficacy [6] | IC50 [7] | Activity [8] | Fu [10] | IC50 [12] | inhibition ([3]; tested as the 2H-labelled form) | Efficacy ([4]; tested as the 2H-labelled form) | Efficacy ([6]; tested as the 2H-labelled form) | Efficacy [1] | Efficacy [9] | Efficacy [11] | Efficacy ([9]; tested as the 2H-labelled form) | Efficacy ([1]; tested as the 2H-labelled form) | Efficacy ([11]; tested as the 2H-labelled form)
CCOc1ccccc1S(=O)(=O)N1CC[C@H](c2nc(-c3ccc(F)cc3)no2)C1 | > 10 µM |  |  |  |  |  |  |  |  |  |  |  | 63% |  |  |  |  | 
CCOc1ccccc1S(=O)(=O)N1CCC(c2nc(-c3ccc(F)cc3)no2)CC1 |  | inactive | 35% | 4300 nM | inactive | > 10 µM | 21% | < 0.01 | 1760 nM |  |  |  | 105% | 100% | 129% |  |  | 
CCOc1ccccc1S(=O)(=O)N1CC(c2nc(-c3ccc(F)s3)no2)C1 |  | inactive | 65% | 970 nM | inactive | > 10 µM | < 10% | 0.024 | 700 nM |  |  |  | 105% | 100% | 103% |  |  | 
CC(C)Oc1ccccc1S(=O)(=O)N1CC(c2nc(-c3ccsc3)no2)C1 |  | inactive | 47% | 1100 nM | inactive | > 10 µM | < 10% | < 0.01 | 1090 nM |  |  |  | 103% | 101% | 109% |  |  | 
CCOc1ccccc1S(=O)(=O)N1CC(c2nc(-c3cccs3)no2)C1 | 6.9 µM |  |  |  |  |  |  |  |  |  |  |  | 99% |  |  |  |  | 
CCCOc1ccccc1S(=O)(=O)N1CC(c2nc(-c3ccsc3)no2)C1 | 2.6 µM |  |  |  |  |  |  |  |  |  |  |  | 87% |  |  |  |  | 
CCOc1ccccc1S(=O)(=O)N1CC(c2nc(-c3ccc(F)cc3F)no2)C1 | 6.5 µM |  |  |  |  |  |  |  |  |  |  |  | 93% |  |  |  |  | 
CCOc1ccccc1S(=O)(=O)N1CC(c2nc(-c3ccc(C(F)(F)F)cc3)no2)C1 | 3.8 µM |  |  |  |  |  |  |  |  |  |  |  | 95% |  |  |  |  | 
CCOc1ccccc1S(=O)(=O)N1CC(c2nc(-c3ccc(Cl)cc3F)no2)C1 | 7.2 µM |  |  |  |  |  |  |  |  |  |  |  | 99% |  |  |  |  | 
CCOc1ccccc1S(=O)(=O)N1CC(c2nc(-c3cnsc3)no2)C1 | 6.6 µM |  |  |  |  |  |  |  |  |  |  |  | 106% |  |  |  |  | 
CCOc1ccccc1S(=O)(=O)N1CC(c2nc(-c3ccc(F)cc3Cl)no2)C1 | 2.1 µM | inactive | 44% | 2000 nM | inactive | > 10 µM | 59% | 0.014 | 430 nM |  |  |  | 95% | 100% | 95% |  |  | 

The next lines start with results.

IC50 [2] | inhibition [3] | Efficacy [4] | IC50 [5] | Efficacy [6] | IC50 [7] | Activity [8] | Fu [10] | IC50 [12] | inhibition ([3]; tested as the 2H-labelled form) | Efficacy ([4]; tested as the 2H-labelled form) | Efficacy ([6]; tested as the 2H-labelled form) | SMILES | Efficacy [1] | Efficacy [9] | Efficacy [11] | Efficacy ([9]; tested as the 2H-labelled form) | Efficacy ([1]; tested as the 2H-labelled form) | Efficacy ([11]; tested as the 2H-labelled form)
 | inactive | 56% | 1500 nM | inactive | 5.9 µM | 71% | 0.014 | 1580 nM |  |  |  | O=S(=O)(c1cccc2cccnc12)N1CC(c2nc(-c3ccc(F)cc3)no2)C1 | 98% | 100% | 112% |  |  | 
 | inactive | 55% | 2600 nM | inactive | > 10 µM | 19% | < 0.01 | 1630 nM |  |  |  | O=S(=O)(c1cccc2c1OCCC2)N1CC(c2nc(-c3ccc(F)cc3)no2)C1 | 93% | 100% | 104% |  |  | 
> 10 µM |  |  |  |  |  |  |  |  |  |  |  | CCOc1ccccc1S(=O)(=O)N1CC[C@@H](c2nc(-c3ccc(F)cc3)no2)C1 | 31% |  |  |  |  | 
3.2 µM | inactive | 50% | 1000 nM | inactive | 2.3 µM | 58% | 0.012 | 1000 nM | inactive | 55% | inactive | CCOc1ccccc1S(=O)(=O)N1CC(c2nc(-c3ccc(F)cc3)no2)C1 | 105% | 101% | 110% | 101% | 100% | 83%
 | inactive | 27% | 2500 nM | inactive | > 10 µM | 57% | 0.012 | 1760 nM |  |  |  | O=S(=O)(c1ccccc1OCC(F)(F)F)N1CC(c2nc(-c3ccc(F)cc3)no2)C1 | 91% | 100% | 72% |  |  | 
5.4 µM |  |  | 2300 nM |  | > 10 µM | 63% | 0.012 | 1040 nM |  |  |  | [2H]C([2H])([2H])C([2H])([2H])Oc1ccccc1S(=O)(=O)N1CC(c2nc(-c3ccc(F)cc3)no2)C1 |  |  |  |  |  | 
